According to ChEMBL document CHEMBL4725385, “Design and synthesis of β-strand-fixed peptides inhibiting aggregation of amyloid β-protein” (Bioorg Med Chem, 2020):
Active and inactive are the calls of the source. The calls are words filed in the database; no cut-off is given here. Peptide text beside a SMILES is read from it.

How the values were obtained:
[1] = molecular target: Amyloid-beta precursor protein (Homo sapiens) (UniProt P05067); test: Inhibition of HFIP-pretreated amyloid beta (1 to 42) (unknown origin) aggregation in PBS buffer at pH 7.4 incubated for 48 hrs by thioflavin-T fluorescence assay
Method in brief: (§1)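 Aβ42 pretreated with HFIP (1 mg/mL, 30 min RT, sonicated 5 min, dried to film), then diluted from 0.1% NH4OH stock to final 10 µM in PBS (50 mM sodium phosphate, 100 mM NaCl) with compound from DMSO stock (final 1% DMSO), pH 7.4. Incubated at 37 °C for 0–48 h. Aliquots were frozen at -80 °C, then mixed with 5.0 µM Th-T in 50 mM Gly-NaOH pH 8.5. Fluorescence read at ex 430/em 510 nm, buffer background subtracted; mean ± SD, n = 4.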

[2] = molecular target: Amyloid-beta precursor protein (Homo sapiens) (UniProt P05067); test: Inhibition of HFIP-pretreated amyloid beta (1 to 42) (unknown origin) aggregation in PBS buffer at pH 7.4 assessed as effect on fibril formation at 40 uM after 48 hrs by uranyl acetate staining based transmission electron microscopy
Method in brief: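 HFIP-treated Aβ42 (final 10 µM) was incubated with compound (final 40 µM) in PBS containing 1% DMSO, pH 7.4, at 37 °C for 48 h. Pellets were collected by centrifugation and resuspended in distilled water. They were left on formvar-coated copper grids for 5 min, negatively stained with 2% uranyl acetate and imaged by TEM.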

SH-SY5Y [3] = test: Neuroprotective activity against amyloid beta (1 to 42 residues) induced cytotoxicity in human SH-SY5Y cells assessed as cell viability at 10 uM after 48 hrs by MTT assay; format: functional, cell-based
Method in brief: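 SH-SY5Y cells (ATCC) were grown in DMEM/F-12 with 10% FBS and penicillin/streptomycin at 37 °C, 5% CO2. Cells were plated at 2.0 × 10^4 per well and pre-incubated for 24 h. HFIP-treated Aβ42 (final 1 µM) and compound (final 10 µM) were added, with 0.5% DMSO and 0.01% NH4OH final. After 48 h, MTT (5 mg/mL stock) was added for 4 h, then DMSO was used for solubilization. Mean ± SD, n = 3.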

SH-SY5Y [4] = test: Cytotoxicity against human SH-SY5Y cells assessed as reduction in cell viability at 10 uM measured after 48 hrs by MTT assay; format: cell-based
[5] = molecular target: Amyloid-beta precursor protein (Homo sapiens) (UniProt P05067); test: Inhibition of HFIP-pretreated amyloid beta (1 to 42) (unknown origin) aggregation in PBS buffer at pH 7.4 at 40 uM incubated for 48 hrs by thioflavin-T fluorescence assay; method in brief: as §1

Sequence of Amyloid-beta precursor protein (Homo sapiens) (P05067 whole entry): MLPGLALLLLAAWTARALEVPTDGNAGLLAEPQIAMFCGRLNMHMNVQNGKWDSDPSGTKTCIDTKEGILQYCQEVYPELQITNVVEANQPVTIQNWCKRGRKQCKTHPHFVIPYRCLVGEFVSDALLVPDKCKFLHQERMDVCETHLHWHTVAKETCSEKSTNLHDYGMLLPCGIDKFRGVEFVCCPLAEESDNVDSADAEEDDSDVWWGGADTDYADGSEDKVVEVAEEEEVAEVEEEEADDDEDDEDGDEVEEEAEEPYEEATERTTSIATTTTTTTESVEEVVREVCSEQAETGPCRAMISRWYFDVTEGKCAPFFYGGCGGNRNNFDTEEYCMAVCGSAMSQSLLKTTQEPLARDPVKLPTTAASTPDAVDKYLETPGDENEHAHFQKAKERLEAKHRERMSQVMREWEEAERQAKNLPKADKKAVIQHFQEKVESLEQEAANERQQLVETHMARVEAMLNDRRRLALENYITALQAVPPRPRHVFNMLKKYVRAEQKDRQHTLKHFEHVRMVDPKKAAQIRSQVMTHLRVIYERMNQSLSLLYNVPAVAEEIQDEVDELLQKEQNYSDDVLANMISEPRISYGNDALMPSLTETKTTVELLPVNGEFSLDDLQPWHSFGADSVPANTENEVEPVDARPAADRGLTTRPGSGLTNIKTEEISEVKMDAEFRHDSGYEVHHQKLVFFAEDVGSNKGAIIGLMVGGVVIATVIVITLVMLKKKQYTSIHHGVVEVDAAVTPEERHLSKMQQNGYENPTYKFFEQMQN

Q: How did the inhibition [1] turn out when `CC(C)C[C@H](N)C(=O)N[C@H]1C/C=C/COc2ccc(cc2)C[C@@H](C(=O)N[C@@H](C)C(=O)O)NC(=O)[C@H](Cc2ccccc2)NC1=O` was run?
A: Dose-dependent effect

Q: And the inhibition [2]?
A: inactive

Q: What about the Activity (SH-SY5Y [3]) of the same compound?
A: inactive

Q: What about the Activity (SH-SY5Y [4]) of the same compound?
A: Toxic

Q: With `CC(C)C[C@H](N)C(=O)N[C@H]1Cc2ccc(cc2)OC/C=C/C[C@@H](C(=O)N[C@@H](C)C(=O)O)NC(=O)[C@H](Cc2ccccc2)NC1=O` as the compound, how does the inhibition [1] read?
A: Dose-dependent effect

Q: And the inhibition [2]?
A: inactive

Q: And the Activity (SH-SY5Y [3])?
A: inactive

Q: `CC(C)[C@@H]1NC(=O)[C@@H](N)C/C=C/COc2ccc(cc2)C[C@@H](C(=O)N[C@@H](Cc2ccccc2)C(=O)N[C@@H](C)C(=O)O)NC1=O` was tested. Which inhibition [5] did it give?
A: inactive

Q: What about the inhibition [2] of the same compound?
A: inactive

Q: And the Activity (SH-SY5Y [3])?
A: inactive

Q: How did the inhibition [5] turn out when `COC(=O)[C@@H]1C/C=C/COc2ccc(cc2)C[C@H](NC(=O)OC(C)(C)C)C(=O)N[C@@H](CC(C)C)C(=O)N1` was run?
A: inactive

Q: Which results are given for `CC(C)C[C@H](N)C(=O)N[C@H]1Cc2ccc(cc2)OC/C=C/C[C@@H](C(=O)N[C@@H](CC(=O)O)C(=O)O)NC(=O)[C@H](Cc2ccccc2)NC1=O`?
A: inhibition [5]: Active; inhibition [2]: inactive; Activity (SH-SY5Y [3]): inactive

Q: `CC(C)C[C@H](N)C(=O)N[C@H](C(=O)N[C@H]1Cc2ccc(cc2)OC/C=C/C[C@@H](C(=O)O)NC(=O)[C@H](Cc2ccccc2)NC1=O)C(C)C` was tested. Which inhibition [5] did it give?
A: inactive

Q: What about the inhibition [2] of the same compound?
A: inactive

Q: And the Activity (SH-SY5Y [3])?
A: inactive

Q: With `O=C(O)C[C@H](NC(=O)[C@@H]1C/C=C/COc2ccc(cc2)C[C@H](NC(=O)[C@@H]2CCCN2)C(=O)N[C@@H](Cc2ccccc2)C(=O)N1)C(=O)O` as the compound, how does the inhibition [5] read?
A: Active

Q: What about the inhibition [2] of the same compound?
A: inactive

Q: And the Activity (SH-SY5Y [3])?
A: inactive

Q: With `CC(C)C[C@H](N)C(=O)N1CCC[C@H]1C(=O)N[C@@H](Cc1ccccc1)C(=O)N[C@@H](Cc1ccccc1)C(=O)O` (H-LPFF-OH) as the compound, how does the inhibition [5] read?
A: inactive

Q: What does the source list for `C[C@H](NC(=O)[C@@H]1C/C=C/COc2ccc(cc2)C[C@H](NC(=O)[C@@H]2CCCN2)C(=O)N[C@@H](Cc2ccccc2)C(=O)N1)C(=O)O`?
A: inhibition [5]: Active; inhibition [2]: inactive; Activity (SH-SY5Y [3]): inactive
